Measured values as given in PMC3157688 (The FASEB Journal, 2011).

Tests used:
[1] = system: APP[V717I]-transgenic mice; experiment: Open field activity and enriched open field; format: in vivo, mouse; settings: 6-mo-old mice after 3 mo of daily intranasal treatment; data not shown
[2] = system: human APP processing in the brain of APP[V717I]-transgenic mice; experiment: Immunoblot of sAPPα and full-length APP in brain homogenates, first study; format: in vivo, mouse; settings: 10 μg daily intranasal, administration solution 1, 3 mo; 4-mo-old male mice
Summary of the method: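 Male APP[V717I] mice (FVB/N background), 1 mo old, received the test compound intranasally at 10 μg/d (1 μg/μl, 5 μl/nostril), 5 d/wk for 3 mo. Vehicle: NaCl/citric acid/disodium phosphate/benzalkonium chloride water solution. Controls (n=8) received carrier alone. Hemispheres homogenized in ice-cold 20 mM Tris-HCl pH 8.5 plus protease inhibitors, then centrifuged at 100,000 g for 1 h at 4°C. sAPPα probed with 6E10 and a 35S-labeled or peroxidase-coupled secondary.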

[3] = system: brain mRNA levels of APP[V717I] transgenic mice; experiment: Quantitative real-time RT-PCR of brain mRNA levels; format: in vivo, mouse; settings: 6-mo-old mice, 3 mo intranasal treatment; n=7/group
[4] = system: healthy human male subjects; settings: cited from earlier work

**Q.** With “pituitary adenylate cyclase-activating polypeptide [PACAP38]” as the substance, how does the “activity and exploration-related parameters, difference between the tested groups” value [1] read?
**A.** Its value is “no differences”.

**Q.** What about the “expression level of full-length APP in the brain” value [2] of the same substance?
**A.** Its value is “no influence”.

**Q.** And the “ADAM10 gene expression in brain (in words)” value [3]?
**A.** Its value is “not caused by increased ADAM10 and ADAM17 gene expression”.

**Q.** And the “ADAM17 gene expression in brain (in words)” value [3]?
**A.** The value was “not caused by increased ADAM10 and ADAM17 gene expression”.

**Q.** What about the “tolerability of inhaled peptide” value [4] of the same substance?
**A.** Its value is “well tolerated without systemic side-effects”.
